The values below come from PubChem BioAssay.

A number with no mark means an inactive call. Records with an inconclusive call do not appear. The source made the active and inactive calls.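 The calls were made as follows, unless noted: active = RAM network inhibition above 8.4% in each of two replicates, 3 SD over the compound average; inconclusive = above 8.4% inhibition in only one replicate; inactive = 8.4% inhibition or less in each replicate.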

The nature of assay [1]: S. cerevisiae growth inhibition in permissive medium (OD615), pilot counter-assay for S. cerevisiae lifespan shortening project, permissive growth control (AID 705;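 active = growth inhibition above 25% in both replicates, a cutoff set 3 SD above the mean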). The note with it: OD615, 24 h, at 10 µM, stronger effect = higher value. In a few lines:
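Test system: Saccharomyces cerevisiae strain carrying genetically modified DeaD replicative-lifespan system; buffer or medium: SC raffinose/galactose permissive medium; dosing: one dose 10 µM, DMSO 0.25% final; times: 24 h exposure, 30 °C; measured by: OD at 615 nm; read-out basis: growth inhibition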

Assay [2] is described as follows: S. cerevisiae growth inhibition in restrictive medium, OD615, pilot screen, restrictive growth control, yeast lifespan reduction project (AID 706;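 active = growth inhibition above a set limit, 3 SD over mean compound inhibition, in both replicates, cut at about 43% in these data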;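 also: modified DeaD lifespan yeast strain shifted to restrictive glucose medium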). The note with it: OD615, 48 h, at 10 µM, stronger effect = higher value. In a few lines:
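material = engineered S. cerevisiae DeaD strain | buffer or medium = glucose-based CSMM-D restrictive medium | dosing = one concentration, 10 µM final, 0.25% DMSO | schedule = 4 h pre-growth plus 48 h compound exposure, 30 °C | detection = OD615 absorbance reading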

Assay [3] is described as follows: doxorubicin toxicity protection in MRP-1 cells – H69AR cells, CellTiter-Glo, duplicate, MRP-1 activator project, pilot screen (AID 807;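 active = viability increase at or above a cutoff of the median across tested compounds plus 3 SD, cut at about 8.5% in these data, passing the limit was not always enough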;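 also: compound pretreatment 18-22 h then 72 h combined with doxorubicin; 0% = doxorubicin alone and 100% = vehicle without doxorubicin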). The conditions noted are these: H69AR viability with doxorubicin, CellTiter-Glo luminescence; at 10 µM; stronger effect = higher value. For orientation: ATP-based viability assays read luminescence as a measure of living cells.
Assay [4] in a line: viability of HCT116 without oncogenic beta-catenin – human colon tumor cells, pilot screen (AID 823;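 active = cell viability at or below a set limit in both duplicate runs, the limit being the all-compound median minus 4 SD, cut at about 23% in these data, passing the limit was not always enough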;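 also: 0% = wells killed by 20 µM Hyamine and 100% = untreated DMSO cell wells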). The note with it: HCT116 beta-catenin knockout viability, CellTiter-Glo, 60 h; at 10 µM; stronger effect = lower value.
Assay [5] in a line: viability of PTEN-null HCT116 cells – cell-based, HCT116 clonal line, CellTiter-Glo, pilot screen (AID 824;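 active = viability at or below 27.92% in each of two runs, the all-compound median minus 4 SD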;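 also: 0% = 20 µM Hyamine control and 100% = vehicle cell control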). The conditions noted are these: HCT116 PTEN-deleted viability, 60 h, at 10 µM, stronger effect = lower value.
The nature of assay [6]: RAM pathway blockade in budding yeast – dse1pr::URA3 reporter, 5-FOA selection, pilot screen (AID 869;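 active = inhibition over a set limit, the all-compound mean plus 3 SD, in both replicate runs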;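 also: 0% = DMSO wells with no growth and 100% = 10 µM 1-NA-PP1 with full growth; RAM network block rescues cells from 5-FOA so hits raise OD615 growth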). The conditions noted are these: S. cerevisiae dse1pr::URA3 5-FOA growth, OD615, 2 d; at 10 µM; stronger effect = higher value; strain carries analog-sensitive mutant Cbk1 kinase.
Assay [7] in a line: RAM signaling pathway blockade in yeast – S. cerevisiae, Pdr1DBD-CYC8 efflux-inhibited sensitized strain, primary screen (AID 1298).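 Also: 0% = DMSO untreated cells without growth and 100% = 10 µM 1-NA-PP1 full growth; higher means more yeast growth rescued from 5-FOA killing.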 The conditions noted are these: S. cerevisiae cbk1-as DSE1-URA3 strain, 5-FOA growth OD615, 2 d; at 50 µM; stronger effect = higher value.

As a reminder, the viability is a read-out of living cells in per cent, often relative to untreated cells. Usually inhibition stands for the percentage by which the read-out fell short of the control. As for `O=C(C1CCN(S(=O)(=O)c2cccc3cccnc23)CC1)N1CCN(c2ccccc2)CC1`, the growth inhibition was 1.1% in assay [1] and 16.9% in assay [2]. Also, the viability increase in assay [3] is -3.27%. Besides, the viability in assay [4] was 87.7%; in assay [5] it was 83.8%. In assay [6], the inhibition was 1.76%. Moreover, the RAM network inhibition in assay [7] was 6.12%.

As for `Cn1cnnc1SCCC(=O)Nc1ccccc1`, the figures for the growth inhibition in assay [1] and in assay [2] were 6.46% and 0.795%, respectively. Besides, the viability increase in assay [3] is -1.01%. For the same compound, the viability in assay [4] is 101%; in assay [5], 99.5%. Further, the inhibition in assay [6] was 1.14%. In assay [7], the RAM network inhibition was 2.5%.

Regarding `Cc1ccc2cc(CCNC(=O)C(C)(C)C)c(=O)[nH]c2c1`, the growth inhibition in assay [1] was -5.49%; in assay [2], -13.2%. In addition, the viability increase in assay [3] is 0.4%. In addition, the viability in assay [4] was 105%; in assay [5], 97.5%. Besides, the inhibition in assay [6] is 0.125%. In addition, in assay [7], the RAM network inhibition is 3.53%.

For the compound `CC(=O)Oc1ccc(N2C(=O)C3C(C2=O)C2(C)C=CC3(C)O2)cc1` (centres undefined), the growth inhibition is 95.1% (active) in assay [1] and 100% (active) in assay [2]. Moreover, the viability increase in assay [3] is -1.26%. Also, the viability in assay [4] is 99%; in assay [5], 98.4%. In addition, the inhibition in assay [6] was 2.16%. Moreover, the RAM network inhibition in assay [7] is 0.09%.

For `Cc1ccccc1CN1CCNC(=O)C1CC(=O)O` (centres undefined), the figures for the growth inhibition in assay [1] and in assay [2] were -13.2% and -14.1%, respectively. In assay [3], the viability increase was -3.29%. Moreover, the results for the viability in assay [4] and in assay [5] were 105% and 96.2%, respectively. Besides, in assay [6], the inhibition was 2.04%. Moreover, the RAM network inhibition in assay [7] was -0.64%.

On to `COc1ccc(Cn2c(=O)[nH]c3cc(C(=O)N4CCN(Cc5ccccc5)CC4)ccc3c2=O)cc1`, for which the growth inhibition in assay [1] was 1.4%; in assay [2], -4.04%. Also, the viability increase in assay [3] was 1.49%. The viability in assay [4] was 36.3%; in assay [5], 49.7%. Further, in assay [6], the inhibition is 0.835%. In addition, the RAM network inhibition in assay [7] is 1.57%.

On to `CCOC(=O)Cn1c(C)cc(=O)c2cccc(C)c21`, for which the growth inhibition in assay [1] was -19.8%; in assay [2], -12.9%. Further, in assay [3], the viability increase is 0.49%. The viability in assay [4] is 92%; in assay [5], 96.9%. The inhibition in assay [6] was 0.035%. In addition, in assay [7], the RAM network inhibition is 1.15%.

Consider `CC(C)CCOC(=O)C1C2C=CC3(CN(Cc4cccs4)C(=O)C13)O2` (centres undefined), for which the growth inhibition was -9.53% in assay [1] and 2.99% in assay [2]. Further, the viability increase in assay [3] was -0.61%. Further, the viability in assay [4] is 94.3%; in assay [5] it was 91.2%. Besides, the inhibition in assay [6] is 0.305%. In addition, the RAM network inhibition in assay [7] was 2.76%.

As for `CCOCCCNC(=O)c1cccs1`, the growth inhibition in assay [1] was -5.41%; in assay [2] it was -4.17%. Further, in assay [3], the viability increase was -1.31%. Further, the viability in assay [4] is 91%; in assay [5], 94.4%. Moreover, the inhibition in assay [6] is 2.22%. Further, the RAM network inhibition in assay [7] was 0.76%.

Turning to `CCN(c1ccccc1)c1cc(C)nc2nc(C)nn12`, the values for the growth inhibition in assay [1] and in assay [2] were -17% and -3.25%, respectively. In addition, the viability increase in assay [3] was -3.84%. For the same compound, the viability in assay [4] is 106%; in assay [5] it was 96.7%. For the same compound, in assay [6], the inhibition is 1.6%. Moreover, the RAM network inhibition in assay [7] was 4.74%.

As for `COc1cc(C(=O)Nc2cc(C)c(OCC(=O)N3CCOCC3)c(C)c2)cc(OC)c1OC`, the values for the growth inhibition in assay [1] and in assay [2] were -2.29% and 1.77%, respectively. Also, the viability increase in assay [3] is -2.98%. Further, the results for the viability in assay [4] and in assay [5] were 88.8% and 90.4%, respectively. For the same compound, the inhibition in assay [6] is 1.64%. Moreover, the RAM network inhibition in assay [7] is 4.86%.

Turning to `CCN(CCNS(=O)(=O)c1ccc2[nH]c(=O)sc2c1)c1ccccc1`, the growth inhibition was 0.725% in assay [1] and 13% in assay [2]. For the same compound, the viability increase in assay [3] is -1.31%. The viability in assay [4] was 99%; in assay [5], 87.6%. In addition, in assay [6], the inhibition is 0.01%. Besides, the RAM network inhibition in assay [7] was 2.83%.

On to `CCCSc1nnc(Cn2c(=O)sc3ccccc32)n1C`, for which the growth inhibition in assay [1] was -15.8%; in assay [2] it was -38%. The viability increase in assay [3] was -2.24%. The results for the viability in assay [4] and in assay [5] were 94.3% and 87.1%, respectively. Further, in assay [6], the inhibition was 0.415%. The RAM network inhibition in assay [7] is -0.25%.

As to `CCC(=O)Nc1c2c(nn1-c1cccc(Cl)c1)CSC2`, the growth inhibition in assay [1] was -7.68%; in assay [2], -8.67%. Besides, the viability increase in assay [3] was -1.61%. For the same compound, the viability in assay [4] was 89.7%; in assay [5], 86.1%. Further, the inhibition in assay [6] was 2.1%. For the same compound, the RAM network inhibition in assay [7] is 1.11%.

With `O=C(C1Cc2ccccc2O1)N1CCCCC1` (centres undefined), the growth inhibition in assay [1] is -0.465%; in assay [2], 2.46%. Further, the viability increase in assay [3] is -1.5%. For the same compound, the viability in assay [4] is 103%; in assay [5], 101%. Also, the inhibition in assay [6] is 0.17%. The RAM network inhibition in assay [7] is 4.37%.

In the case of `O=C1c2ccccc2C(Nc2ccc3c(c2)OCO3)N1Cc1ccco1` (centres undefined), the growth inhibition in assay [1] is 5.28%; in assay [2] it was -10.7%. Besides, in assay [3], the viability increase is -4.48%. For the same compound, the viability was 78% in assay [4] and 73.3% in assay [5]. The inhibition in assay [6] is 1.98%. Moreover, in assay [7], the RAM network inhibition is 2.26%.

Turning to `CC(=O)Nc1nc2n(n1)C(c1ccccc1)C=C(c1ccccc1)N2` (centres undefined), the growth inhibition was -7.58% in assay [1] and 4.18% in assay [2]. Besides, the viability increase in assay [3] was -2.94%. The viability was 99.9% in assay [4] and 106% in assay [5]. In addition, in assay [6], the inhibition is 1.06%. Moreover, the RAM network inhibition in assay [7] was 1.19%.
